This note sets out measurements from ChEMBL document CHEMBL4261546, “Synthesis of novel pentacyclic triterpene-Neu5Ac2en derivatives and investigation of their in vitro anti-influenza entry activity” (Medchemcomm, 2017).

Series [1] in a line: Inhibition of Influenza virus NA. The arrangement: species or system unidentified influenza virus.
Series [2] relates to MDCK. Kind of series: Cytotoxicity against MDCK cells assessed as reduction in cell viability at 10 uM after 40 hrs by CellTiter-Glo assay. The format is cell-based, Canis lupus familiaris. To be noted: dog. The method in brief: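 Preliminary cytotoxicity screen in MDCK cells at 10 μM and 100 μM. Cells seeded overnight in DMEM with 10% FBS at 37 °C, 5% CO2, then exposed to compound for 40 h. CellTiter-Glo read-out, viability expressed as % of untreated control after background correction. Paclitaxel served as positive control.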
For orientation: ATP-based viability assays read luminescence as a measure of living cells.

Series [3] relates to Influenza A virus. In words: Antiviral activity against Influenza A virus (A/WSN/33(H1N1)) infected in MDCK cells assessed as reduction in virus-induced cytopathic effect after 40 hrs by CellTiter-Glo assay. The class given is functional, organism-based. To be noted: A/WSN/1933(H1N1). The method in brief:
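MDCK cells grown overnight in DMEM with 10% FBS at 37 °C, 5% CO2. Medium replaced with compound plus A/WSN/33 virus (MOI 0.1) in DMEM with 1% FBS, 2 μg/mL TPCK-trypsin and 1% DMSO final. After 40 h, CellTiter-Glo luminescence read as CPE. IC50 is the mean of ≥3 independent determinations with standard deviations.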
On the technique in general: Protection from cytopathic effect is a common read-out in antiviral testing.

Series [4] is described as follows: Cytotoxicity against MDCK cells assessed as reduction in cell viability after 40 hrs by CellTiter-Glo assay. To be noted: dog. The format is cell-based, Canis lupus familiaris. The procedure, abridged:
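MDCK cells seeded in DMEM with 10% FBS and cultured overnight at 37 °C, 5% CO2. Compounds added and incubated 40 h, then CellTiter-Glo viability measured. Viability % = background-corrected signal of treated well divided by control well, ×100. CC50 is the concentration giving 50% cell death.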

A short description of series [5]: Selectivity index, ratio of CC50 for MDCK cells to IC50 for Influenza A virus (A/WSN/33(H1N1)) infected in MDCK cells. The note with it: dog, read-out: Ratio CC50/IC50. The format is toxicity, cell-based. The procedure, abridged: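 SI = CC50/IC50. CC50 comes from the 40 h CellTiter-Glo viability assay in uninfected MDCK cells. IC50 comes from the 40 h CellTiter-Glo CPE-reduction assay with A/WSN/33 at MOI 0.1.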

Series [6] relates to Influenza A virus. Kind of series: Antiviral activity against Influenza A virus (A/WSN/33(H1N1)) infected in MDCK cells assessed as reduction in virus-induced cytopathic effect up to 100 uM after 40 hrs by microscopic method. The class given is functional, organism-based. To be noted: A/WSN/1933(H1N1). The procedure, abridged: (§1)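 MDCK cultures were set up as in the CPE assay: compound with or without A/WSN/33 infection (MOI 0.1), DMEM with 1% FBS and TPCK-trypsin. At 40 h post-infection, wells carrying compound up to 100 μM were inspected microscopically. Scored features were cell aggregation and detachment from the dish.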

For series [7], the system named is MDCK. Kind of series: Cytotoxicity against MDCK cells assessed as morphological changes up to 100 uM after 40 hrs by microscopic method. The class given is cell-based, Canis lupus familiaris. To be noted: dog. The method in brief:
as §1

In a further series the test system is Erythrocyte. Kind of series: Induction of haemagglutination in chicken RBC at 1.5 to 40 uM after 30 mins. The note with it: 0.5 h. The format is cell-based, Gallus gallus. The procedure, abridged: (§2)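 Hemagglutination assay. Freshly prepared 1% v/v chicken RBCs in saline were then added. After 30 min at room temperature, RBC aggregation was scored visually. Anti-HA antibody was the reference.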

In series [8] the target is Hemagglutinin (Influenza A virus) (UniProt B4URE7). Kind of series: Inhibition of Influenza A virus (A/WSN/33(H1N1)) HA-mediated haemagglutination in chicken RBC at 1.5 to 40 uM after 30 mins. The format is cell-based. The note with it: Influenza A virus (A/WSN/1933(H1N1)). The procedure, abridged:
as §2

Series [9] concerns the target Neuraminidase (Influenza A virus (strain A/Wilson-Smith/1933 H1N1) (Influenza A virus(strain A/WS/1933 H1N1))) (UniProt P03470). Kind of series: Inhibition of Influenza A virus (A/WSN/33(H1N1)) NA up to 100 uM using 4-MUNANA as substrate after 30 mins by fluorescence spectrophotometric assay. To be noted: Influenza A virus (A/WSN/1933(H1N1)). The procedure, abridged:
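NA activity was measured with A/WSN/33 virus as the enzyme source, mixed with compound and 20 μM MUNANA in 32.5 mM MES (4 mM CaCl2, pH 6.5). Incubated 30 min at 37 °C, then stopped with 34 mM NaOH. Fluorescent product read at ex 360 nm / em 460 nm.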

The source made the active and inactive calls. No cut-off for these calls is given here.

Sequence of Neuraminidase (Influenza A virus (strain A/Wilson-Smith/1933 H1N1) (Influenza A virus(strain A/WS/1933 H1N1))) (P03470 whole entry): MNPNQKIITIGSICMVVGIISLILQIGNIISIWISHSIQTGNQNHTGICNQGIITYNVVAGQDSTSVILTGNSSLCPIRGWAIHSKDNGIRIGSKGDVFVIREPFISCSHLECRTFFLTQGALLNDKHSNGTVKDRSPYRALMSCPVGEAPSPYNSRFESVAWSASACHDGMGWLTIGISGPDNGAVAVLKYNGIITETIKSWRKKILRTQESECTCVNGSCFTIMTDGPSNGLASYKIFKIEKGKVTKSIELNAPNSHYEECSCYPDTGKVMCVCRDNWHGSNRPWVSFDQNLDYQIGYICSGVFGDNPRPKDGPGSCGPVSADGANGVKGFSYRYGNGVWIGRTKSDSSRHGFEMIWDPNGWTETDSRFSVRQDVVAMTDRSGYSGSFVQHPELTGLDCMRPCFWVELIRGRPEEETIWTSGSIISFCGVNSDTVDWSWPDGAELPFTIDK
Sequence of Hemagglutinin (Influenza A virus) (B4URE7 as listed by the source): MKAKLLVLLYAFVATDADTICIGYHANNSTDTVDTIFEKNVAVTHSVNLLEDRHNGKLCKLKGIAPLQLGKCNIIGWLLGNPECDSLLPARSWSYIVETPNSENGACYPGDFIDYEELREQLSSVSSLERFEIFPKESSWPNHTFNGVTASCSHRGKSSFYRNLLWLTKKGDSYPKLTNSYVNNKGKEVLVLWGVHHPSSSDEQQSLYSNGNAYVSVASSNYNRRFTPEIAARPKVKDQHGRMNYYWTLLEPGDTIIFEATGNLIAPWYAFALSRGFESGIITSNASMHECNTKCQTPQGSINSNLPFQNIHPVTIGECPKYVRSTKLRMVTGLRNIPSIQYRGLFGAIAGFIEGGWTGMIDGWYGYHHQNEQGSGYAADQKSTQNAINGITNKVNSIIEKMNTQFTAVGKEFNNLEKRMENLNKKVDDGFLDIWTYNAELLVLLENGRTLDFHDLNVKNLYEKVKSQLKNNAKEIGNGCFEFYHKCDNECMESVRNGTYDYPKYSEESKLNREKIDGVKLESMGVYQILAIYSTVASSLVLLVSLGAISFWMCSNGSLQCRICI

On to `CC(=O)N[C@H]1[C@H]([C@H](O)[C@H](O)CO)OC(C(=O)O)=C[C@@H]1O` [NEU5AC2EN], for which the affinity in series [1], expressed as Ki, was 4 µM.
Turning to `COC(=O)C1=C[C@H](NC(=O)[C@]23CCC(C)(C)C[C@H]2C2=CC[C@@H]4[C@@]5(C)CC[C@H](O)C(C)(C)[C@@H]5CC[C@@]4(C)[C@]2(C)CC3)[C@@H](NC(C)=O)[C@H]([C@H](OC(C)=O)[C@@H](COC(C)=O)OC(C)=O)O1`, the Activity result with MDCK [2], in the series with MDCK [7] and in the series with Erythrocyte was “Non-Toxic” each time. In addition, in the series with Influenza A virus [3], the IC50 – broadly, the concentration that gives 50% inhibition – came out at 8.3 µM. Besides, in series [4], the CC50 (commonly the concentration giving 50% cytotoxicity) at 40 h was determined as 188 µM. For the same compound, in [5], the selectivity ratio worked out at 22.7. Further, the result with Influenza A virus [6] was Active. In addition, the inhibition result in series [8] was “Active”. For the same compound, the inhibition result in series [9] was “inactive”.
